Measured values from different studies.
Protocols differ between the studies behind these lines.
Target: Ribosomal protein S6 kinase beta-1 (RPS6KB1, Homo sapiens, UniProt P23443)

Structure (SMILES)	effect on	method	concentration	remaining binding [%]
COc1cnc(Nc2cccc(S(N)(=O)=O)c2)nc1N1CCN(c2ccccc2)C(=O)C1	binding	competition with immobilised ligand	1 µM	71
CCC(=N\O)/C(C)=C/c1ccc(F)cc1	cell-free assay	competition with immobilised ligand	1 µM	66
COc1ncc2cc3ccccc3nc2c1C#N	cell-free assay	competition with immobilised ligand	5 µM	100
CN(CCCC(F)(F)F)c1nccc(-c2cnn3ncccc23)n1	binding	–	1 µM	100
Cc1c(C(=O)O)cc(-c2ccc(C3CCNCC3)cc2)c2ccc(-c3ccc(C(F)(F)F)cc3)cc12	binding	competition with immobilised ligand	1 µM	100
O=C(NCC1CCOCC1)c1n[nH]cc1NC(=O)c1c(F)cccc1F	binding	competition with immobilised ligand	1 µM	87
CCN1CCN(Cc2ccc(C(=O)Nc3ccc(C)c(Oc4ccc5c(c4)CC(=O)N5)c3)cc2C(F)(F)F)CC1	binding	competition with immobilised ligand	1 µM	100
CN(c1nccc(-c2cnn3ncccc23)n1)C1CC1	binding	–	1 µM	100
CCCOc1ccc([C@H]2[C@H](C(=O)O)[C@@H](c3ccc4c(c3)OCO4)CN2CC(=O)Nc2c(CC)cccc2CC)cc1	cell-free assay	competition with immobilised ligand	1 µM	76
Cc1cnc(Nc2ccc(C(=O)N3CCC(N4CCCC4)CC3)cc2)nc1-c1cc2ccccc2s1	binding	competition with immobilised ligand	1 µM	36
C[C@@H]1CCN(c2nccc(-c3cnn4ncccc34)n2)C1	binding	–	1 µM	87
O=C(c1ccc(Nc2nccc(-c3cc4ccccc4s3)n2)cc1)N1CCC(N2CCCC2)CC1	binding	competition with immobilised ligand	1 µM	79
CC1CCCN1c1nccc(-c2cnn3ncccc23)n1 (stereo not drawn)	binding	–	1 µM	100
O=C(c1ccc(Nc2ncc(Cl)c(-c3ccc(Cl)s3)n2)cc1)N1CCC(N2CCCC2)CC1	binding	competition with immobilised ligand	1 µM	21
N[C@@H]1CCN(c2nccc(-c3cnn4ncccc34)n2)C1	binding	–	1 µM	100
CNC(=O)c1ccc(Nc2ncc(C(F)(F)F)c(NCc3nccnc3N(C)S(C)(=O)=O)n2)cc1	cell-free assay	competition with immobilised ligand	0.1 µM	96
CN(C)c1nccc(-c2cnn3ncccc23)n1	binding	–	1 µM	100
O=C(NC[C@@H]1[C@H]2CN(C(=O)OCc3cc(C(F)(F)F)cc(C(F)(F)F)c3)C[C@@H]12)c1ccc2[nH]nnc2c1	cell-free assay	competition with immobilised ligand	1 µM	86
C=CC(=O)N1CCC(C(=O)NCC(=O)N2CCN(c3nc(-c4cnc(N)nc4C(F)F)nc(N4CCOCC4)n3)CC2)CC1	binding	competition with immobilised ligand	1 µM	56
C[C@@H](c1cccc(C#N)c1)n1cc(Cl)cc(C(N)=O)c1=N	cell-free assay	competition with immobilised ligand	1 µM	100
c1cncc(-c2cccc(Nc3nccc(NC4CCCCC4)n3)c2)c1	binding	competition with immobilised ligand	10 µM	64
